Compound activity (PubChem BioAssay)
PfG6PD inh – PfG6PD (Plasmodium falciparum) enzyme inhibition; 350,000 tested, 0.78% active; inhibition, % at 20 µM; PfGluPho enzyme, NADPH resazurin-diaphorase fluorescence; AID 504690;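 active means inhibition reaching at least a set limit at 20 µM in the primary screen, cut at about 59% in these data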
Neddyl block – inhibitors of human cullin neddylation | 360,000 tested, 0.58% active | AID 651699 | TR-FRET cullin neddylation, biochemical | P61081+Q13564 | inhibition, % at 25 µM; in the data active means inhibition above about 36%
Target sequence (P61081 whole entry, looked up): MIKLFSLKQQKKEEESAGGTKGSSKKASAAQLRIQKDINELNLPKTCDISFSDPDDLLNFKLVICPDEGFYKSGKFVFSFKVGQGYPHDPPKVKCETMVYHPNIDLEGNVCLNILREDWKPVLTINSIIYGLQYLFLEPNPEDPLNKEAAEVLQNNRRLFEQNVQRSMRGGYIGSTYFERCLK
Target sequence (Q13564 whole entry, looked up): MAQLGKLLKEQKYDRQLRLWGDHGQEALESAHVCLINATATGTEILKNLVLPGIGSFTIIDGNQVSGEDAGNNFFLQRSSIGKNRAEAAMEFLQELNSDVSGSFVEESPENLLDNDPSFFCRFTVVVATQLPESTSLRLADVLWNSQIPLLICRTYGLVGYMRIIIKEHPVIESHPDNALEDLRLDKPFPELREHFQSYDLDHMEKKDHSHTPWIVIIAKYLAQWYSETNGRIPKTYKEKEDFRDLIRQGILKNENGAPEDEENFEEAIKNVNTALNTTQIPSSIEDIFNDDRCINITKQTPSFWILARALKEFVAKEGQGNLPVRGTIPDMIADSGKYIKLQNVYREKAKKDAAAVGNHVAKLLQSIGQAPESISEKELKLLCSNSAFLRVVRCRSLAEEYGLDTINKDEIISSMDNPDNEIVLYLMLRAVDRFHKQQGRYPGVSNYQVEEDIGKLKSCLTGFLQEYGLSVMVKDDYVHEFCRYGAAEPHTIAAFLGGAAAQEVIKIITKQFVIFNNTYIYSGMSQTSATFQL
PfM18AAP inh – blocks P. falciparum M18 aspartyl aminopeptidase. recombinant PfM18AAP, H-Glu-NHMec fluorogenic cleavage. inhibition, % at 7.35 µM. 290,000 tested, 1.2% active. AID 1822;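 active means inhibition above the campaign mean inhibition over all tested compounds plus 3 SD, cut at about 28% in these data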
HKDC1 inhibitor – blocks human hexokinase HKDC1 activity. inhibition, % at 20 µM. recombinant HKDC1, G6PDH/diaphorase resazurin coupled fluorescence. 340,000 tested, 0.16% active. AID 493160;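 active means inhibition above about 35% when tested at 20 µM, limit read from the data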
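Test system: recombinant HKDC1 (HK5) hexokinase enzyme, produced in-house; Amount: enzyme 5 µg/mL final; Buffer or medium: Tris pH 8.0 buffer with MgCl2, Tween-20, BSA, BME; Reagent: glucose and ATP substrates; Doses: 20 µM test compound, 1% DMSO; Incubation: 90 min reaction incubation at room temperature, dark; Detection: resorufin fluorescence at 613 nm.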
HKDC1 act conf2 – confirmation of human HKDC1 activators | shares compounds with HKDC1 inhibitor | AID 504708 | recombinant HKDC1, G6PDH/diaphorase resazurin fluorescence; stronger effect = lower value | inhibition, % at 20 µM | 740 tested, 14% active;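 active means inhibition at or below a set negative limit, negative inhibition meaning the enzyme was activated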
Numbers stand for hits; - = inactive; . = no result given. The list is not random: actives were taken first. Their share in the collection is about 2.2%.

SMILES	PfG6PD inh	Neddyl block	PfM18AAP inh	HKDC1 inhibitor	HKDC1 act conf2
O=C(O)c1cc(S(=O)(=O)N2CCCCC2)ccc1N1CCCCC1	-	-	.	-	.
CCC(C)(CN(C)C)OC(=O)c1ccccc1 (stereo unspecified)	-	-	.	-	.
N#Cc1ccccc1S(=O)(=O)N1CCN(C(=O)Cc2coc3cc(O)ccc23)CC1	-	-	.	-	.
CCOC(=O)C1=C(C)Nc2sc(C(=O)c3ccc(OC)cc3)c(N)c2C1c1ccc(C(=O)OC)cc1 (stereo unspecified)	-	-	-	-	.
CC(C)(C)c1nnc(N/N=C/c2cc(Br)ccc2O)n(N)c1=O	-	-	44	-	-49
CCOC(=O)c1cnc(-c2ccccc2)[nH]c1=O	-	-	-	-	.
COc1cccc(-c2oc3c(c2C(=O)OCCN2CCCCC2)C(O)CCC3)c1 (stereo unspecified)	.	-	.	.	.
CC(=NNc1nc2ccccc2o1)c1cc2ccccc2cn1	-	-	.	-	-77.2
CCOc1ccc2c(CC)cc(=O)oc2c1OCC	-	.	-	-	.
O=S(=O)(c1ccc(NC(=S)NN=C(Cc2ccccc2)Cc2ccccc2)cc1)N1CCOCC1	-	-	29	-	-44
COC(=O)C1=C(C(=O)c2ccccc2)C(c2ccc(O)c(OC)c2)n2nnnc2N1 (stereo unspecified)	-	-	-	-	.
COc1ccc(NC(=O)Cc2nnc(SCC(=O)c3ccc(F)cc3)n2C)cc1	-	-	-	-	.
CCCN1CCN(CCCNC(=O)c2cc3c(=O)n(C)c4ccccc4c3n2C)CC1	-	-	-	-	.
COc1ccc2[nH]c3c4c(ccc3c2c1)C(=O)C=CC4=O	90	.	-	51	-
CC(=O)NC1C(=O)N(CCN2CCOCC2)c2ccc(Cl)cc21 (stereo unspecified)	-	-	-	82.4	-
CC1=C(C(N)=O)C(c2ccc(Cl)cc2Cl)n2ncnc2N1 (stereo unspecified)	-	-	-	-	.
CC(=O)Oc1cccc2c1C(=O)C1CC=CC(OC(C)=O)C1C2=O (stereo unspecified)	-	-	.	-	-66
COc1ccc(/C=C/C(=O)c2ccc([N+](=O)[O-])o2)cc1OC	77	.	.	-	-
COc1ccc(Cl)cc1NC(=O)CN(C)C(=O)CCc1nc2ccccc2c(=O)[nH]1	-	-	.	-	.
COc1ccccc1/C=N/NC(=O)c1ccc2c(c1)OCO2	-	-	-	-	.
Cc1ccccc1Cn1c(NC2CCCC2)nc2c1c(=O)[nH]c(=O)n2C	-	-	-	-	.
CC1CCCN(S(=O)(=O)c2ccc(NC(=O)C3CCN(C(=O)C(C)(C)C)CC3)cc2)C1 (stereo unspecified)	-	-	.	-	.
O=C(NCCc1ccccc1)C(c1cccs1)N(C(=O)CCl)c1ccc(Cl)cc1 (stereo unspecified)	-	-	-	37	-
COc1cccc(CC(Cc2nc3ccccc3[nH]2)c2nc3ccccc3[nH]2)c1 (stereo unspecified)	-	-	-	50	-
O=C1C=CC(=O)c2c(O)c(CO)c(CO)c(O)c21	-	-	.	49	-
SMILES	PfG6PD inh	Neddyl block	PfM18AAP inh	HKDC1 inhibitor	HKDC1 act conf2
C=CCn1c(C)cc(C2=NNC(=Nc3ccc(C)cc3)SC2)c1C	-	-	-	-	.
CCNC(=S)N/N=C1\C(=O)c2cccc3cccc1c23	-	-	-	-	.
COC(=O)CCC(=O)OC1(C)C(=O)C2=COC(c3ccc(OC)cc3)=CC2=C(Br)C1=O (stereo unspecified)	-	.	.	36.7	-
CCN(CC)CCOC(=O)c1ccc(N/C=C(/C#N)c2nc(-c3cccc(OC)c3)cs2)cc1	-	-	-	-	.
Cc1cccn2c(=O)c3cc(C(N)=S)c(=N)n(CCCN4CCOCC4)c3nc12	-	.	-	-	-
CCCCCCCCN1C(=O)[C@H](CC(=O)NCCC(C)C)C[C@@]2(C(=O)OCC)CCC=C12	.	-	.	.	.
CCc1ccc(S(=O)(=O)/N=C2/C=C(Sc3ncn[nH]3)C(=O)c3ccccc32)cc1	106.7	-	46.5	71.3	-
C=CCn1c(SCC(=O)N(CC)C2CCS(=O)(=O)C2)nc2scc(-c3ccccc3)c2c1=O (stereo unspecified)	-	-	.	-	.
Cc1ccc(-n2nc(C(=O)NCc3ccco3)c3c4ccccc4n(C)c3c2=O)cc1	-	-	-	-	.
Cc1cc(C)c2c(=O)[nH]cnc2n1	-	-	-	64	-
O=C1/C(=C/c2ccco2)Oc2c1ccc(O)c2CN1CCCCC1	-	-	-	-	.
O=C(NCCC(=O)N1CCCC(C(F)(F)F)C1)c1ccc(Br)cc1 (stereo unspecified)	-	-	-	36	-
CCN(CC(=O)NCc1cccs1)C(=O)/C=C/c1ccc(OC)c(OC)c1	-	-	.	-	.
Cc1ccccc1S(=O)(=O)c1c(C)cc(C)n(CC(C)C)c1=O	-	-	-	71	-
Cc1nc(CS(=O)(=O)c2ccccn2)sc1C(=O)NNC(=O)c1ccccc1	-	-	-	-	.
COc1ncnc2c1ncn2CCCN(C)CCc1ccccn1	-	-	.	.	.
C=CCOc1ccc(C=NNc2ccc(S(=O)(=O)Nc3ccccc3C(=O)O)cc2[N+](=O)[O-])cc1OC	-	-	.	51	-
COc1ccc(C(=O)NC(=S)NNC(=O)c2cnccn2)cc1OC	-	-	-	-	.
Cc1cccc(N=C2NN=C(c3ccc4c(c3)OCCO4)CS2)c1	-	-	-	-	-
Cc1ccnc(NC(=O)c2cnc(Cl)c(Cl)c2)c1	-	-	-	-	.
NC(=O)CC(NC(=O)Cc1ccc(Cl)cc1)c1ccc(NC2CCCCCCC2)c([N+](=O)[O-])c1 (stereo unspecified)	-	-	-	-	.
COC(=O)c1sc(NC(=O)c2oc3ccccc3c2C)nc1C	-	-	-	-	.
Cc1cc2oc(=O)sc2cc1NS(=O)(=O)c1cccc2cccnc12	-	-	-	-	.
